Results pooled from the literature.
Protocols differ between the studies behind these lines.
Target: Focal adhesion kinase 1 (PTK2, Homo sapiens, UniProt Q05397)

SMILES	assay	setting	endpoint	result
CCN(CC)c1ccc(C2=NNC(=O)CC2C)cc1[N+](=O)[O-] (stereo not drawn)	enzyme activity, inhibitor	10 µM	remaining activity	96%
CCS(=O)(=O)c1cc2cc(C[C@](O)(CC(C)(C)c3ccc(F)cc3C(N)=O)C(F)(F)F)[nH]c2cn1	cell-free assay, competition with immobilised ligand	1 µM	remaining binding	97%
Cc1ccc(C(=O)Nc2ccc(CN3CCN(C)CC3)c(C(F)(F)F)c2)cc1C#Cc1cnc2cccnn12	enzyme activity, inhibitor	23.5 nM	remaining activity	100%
N[C@@H]1CCN(c2nccc(-c3cnn4ncccc34)n2)C1	cell-free assay	1 µM	remaining signal	97%
CC/C(=N\NC(=O)NCc1cccc(O)c1)c1ccc(O)c(C)c1O	enzyme activity, inhibitor	0.1 µM	inhibition	-3.8%
CS(=O)(=O)Nc1cccc(-c2csc(NC(=O)CSc3nc4nccnc4c(=O)n3CCc3ccccc3)n2)c1	enzyme activity, inhibitor	10 µM	inhibition	2%
COc1cc2ncnc(Nc3ccc(Oc4ccccc4)c(C)c3C)c2cc1OC	enzyme activity, inhibitor	1 µM	inhibition	-1%
COc1cc(Cl)c(C(=O)N[C@@H](CN[C@H]2CC[C@@H](N)CC2)Cc2ccc(C#N)cc2)cc1-c1ccc(CN[C@H](C)c2ccc(C)cc2)o1	enzyme activity, inhibitor	1 µM	remaining activity	100%
C[C@@H]1CN(c2cc(-c3nn(C)c4ccc(OC5(C)CC5)cc34)ncn2)C[C@H](C)O1	cell-free assay, competition with immobilised ligand	1 µM	remaining binding	95%
COc1cc(-c2cc(-c3ccc(N4CCNCC4)cc3)cnc2C)cc(OC)c1OC	enzyme activity, inhibitor	0.1 µM	inhibition	26%
COCCOc1nc(-c2ccc(Cl)nc2)nc2c1CN(C(=O)c1ncn3ccccc13)CC2	cell-free assay, competition with immobilised ligand	0.1 µM	remaining binding	99%
O=C(Nc1cnn(-c2csc(C(=O)NC3COC3)c2)c1)Nc1c(F)cccc1Cl	enzyme activity, inhibitor	5 µM	remaining activity	89%
CCOC(=O)c1cc2cc(-c3cc(C(=O)NCc4ccc(C(=O)O)cc4)nn3C)ccc2[nH]1	cell-free assay, competition with immobilised ligand	0.1 µM	remaining binding	94%
Nc1ncnc2occ(-c3ccc(NC(=O)Nc4cc(C(F)(F)F)ccc4F)cc3)c12	cell-free assay, inhibitor	20 µM	remaining signal	0.1%
Nc1nc(Nc2ccc(S(N)(=O)=O)cc2)nn1C(=O)c1c(F)cccc1F	cell-free assay	0.5 µM	remaining signal	95.5%
O=c1nc(-c2ccccn2)sc2ccccc12	binding, competition with immobilised ligand	1 µM	remaining binding	90%
c1nc2c(Nc3ccc4c(c3)OCCO4)nc(Nc3ccc4c(c3)OCCO4)nc2[nH]1	enzyme activity, inhibitor	10 µM	activity vs control	58%
Cc1sc(C(=O)NC2COC2)cc1-n1cc(NC(=O)Nc2c(F)cccc2Cl)cn1	enzyme activity, inhibitor	10 µM	remaining activity	104%
CN1CC(Oc2cnc(C#N)cc2-c2ccn3nc(NC(=O)C4CC4)cc3c2)C1	enzyme activity, inhibitor	1 µM	inhibition	1%
Cc1ccc(Nc2nccc(N(C)c3ccc4c(C)n(C)nc4c3)n2)cc1S(N)(=O)=O	enzyme activity, inhibitor	0.3 µM	inhibition	4%
CC(C)(O)[C@H]1CC[C@H](Nc2ccc3ncc(-c4cccc(C(F)(F)F)c4)n3n2)CC1	enzyme activity, inhibitor	1 µM	remaining activity	83.5%
Cc1[nH]c(/C=C2\C(=O)Nc3ccc(F)cc32)c(C)c1C(=O)N[C@H]1CCN(C(=O)N(C)C)C1	enzyme activity, inhibitor	0.1 µM	remaining activity	88%
Cc1ccc(C(=O)NCc2ccsc2)cc1C#Cc1cn(C(C)C)c2ncnc(N)c12	enzyme activity, inhibitor	1 µM	activity vs control	79%
CSc1cccnc1N1CCN(Cc2nc3ccccc3[nH]2)CC1	cell-free assay, competition with immobilised ligand	1 µM	remaining binding	100%
O=C1NC(=O)c2cc(Nc3ccc(F)cc3)c(Nc3ccc(F)cc3)cc21	cell-free assay	0.5 µM	remaining signal	96%
Cc1nccc(COC(=O)N2C[C@@H]3[C@@H](CNC(=O)c4ccc5[nH]nnc5c4)[C@@H]3C2)n1	cell-free assay, competition with immobilised ligand	1 µM	remaining binding	100%
Oc1cccc(-c2nc(N3CCOCC3)c3oc4ncccc4c3n2)c1	cell-free assay	0.5 µM	remaining signal	93.5%
Cc1cnn2ncc(-c3ccnc(N(C)C)n3)c2c1	cell-free assay	1 µM	remaining signal	92%
CC(=O)Nc1c(C(C)=O)c(=O)n(C)c2nc(-c3ccc(Cl)cc3Cl)c(-c3ccc(Cl)cc3)cc12	cell-free assay, competition with immobilised ligand	1 µM	remaining binding	100%
CC(C)(C)c1nc2c(s1)c1nc(N)ncc1c1ccc(NS(=O)(=O)c3c(F)cccc3F)c(F)c12	enzyme activity, inhibitor, radiometric	1 µM	remaining activity	99%
